Legend:
[1] = system: Mus musculus; assay: Anticonvulsant activity in Swiss mouse assessed as protection against seizures at 100 mg/kg, ip dosed 1 hr before initiation of maximal electroconvulsions by maximal electroshock test; assay type: functional
Outline: (§1)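 Mice were dosed i.p. at a fixed 300 or 100 mg/kg (6 Hz: 100 mg/kg only). Protection was then scored against MES, sc PTZ or 6 Hz seizures at pretreatment times of 0.25, 0.5, 1 and 2 h. Groups were four mice, scored as number protected / number tested. This also gives the time course and time of peak effect.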

[2] = system: Liver microsome; assay: Drug metabolism in human liver microsomes assessed as metabolite M1 formation at 50 uM in presence of NADPH regeneration system pre-incubated at 37 degC for 5 min and measured 2 hrs after post NADPH system addition by UPLC and LC-MS/MS method; assay type: ADME
Outline: (§2)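 The compound was incubated 2 h with human liver microsomes. Metabolites were detected by full-scan chromatogram and identified by LC/MS from their [M+H]+ molecular masses.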

[3] = system: Mus musculus; assay: Protective index, ratio of neurotoxic TD50 in Swiss mouse by Chimney test to anticonvulsant ED50 in Swiss mouse measured at 1 hr of time to peak effect by subcutaneous pentylenetetrazole seizure test; assay type: functional
Outline: (§3)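 Protective index was calculated as TD50 (chimney test, mouse, i.p.) divided by ED50 from the matching MES, sc PTZ or 6 Hz test, both taken at the time of peak effect.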

[4] = system: Mus musculus; assay: Anticonvulsant activity in Swiss mouse model of 6 Hz psychomotor seizure mode assessed as protection against seizures at 100 mg/kg, ip dosed 1 hr before 6 Hz electrical stimulation by 6 Hz test; assay type: functional; outline: as §1
[5] = system: Liver microsome; assay: Drug metabolism in human liver microsomes assessed as metabolite M3 formation at 50 uM in presence of NADPH regeneration system pre-incubated at 37 degC for 5 min and measured 2 hrs after post NADPH system addition by UPLC and LC-MS/MS method; assay type: ADME; outline: as §2
[6] = system: Mus musculus; assay: Anticonvulsant activity in Swiss mouse assessed as protection against seizures at 100 mg/kg, ip dosed 0.25 hrs before initiation of maximal electroconvulsions by maximal electroshock test; assay type: functional; outline: as §1
[7] = system: Mus musculus; assay: Anticonvulsant activity in Swiss mouse assessed as protection against seizures at 300 mg/kg, ip dosed 0.5 hrs before pentylenetetrazole challenge by subcutaneous pentylenetetrazole seizure test; assay type: functional; outline: as §1
[8] = system: Mus musculus; assay: Anticonvulsant activity in Swiss mouse assessed as protection against seizures at 100 mg/kg, ip dosed 1 hr before pentylenetetrazole challenge by subcutaneous pentylenetetrazole seizure test; assay type: functional; outline: as §1
[9] = species: Mus musculus; assay: Protective index, ratio of neurotoxic TD50 in Swiss mouse by Chimney test to anticonvulsant ED50 in Swiss mouse measured at 0.5 hrs of time to peak effect by maximal electroshock test; outline: as §3
[10] = system: Liver microsome; assay: Drug metabolism in human liver microsomes assessed as metabolite M4 formation at 50 uM in presence of NADPH regeneration system pre-incubated at 37 degC for 5 min and measured 2 hrs after post NADPH system addition by UPLC and LC-MS/MS method; assay type: ADME; outline: as §2
[11] = molecular target: CYP3A4 (Homo sapiens, UniProt P08684); assay: Inhibition of human recombinant CYP3A4 assessed as remaining enzyme activity by measuring conversion of luciferin-PPXE into D-luciferin at 25 uM by luminescence CYP3A4 P450-Glo assay relative to untreated control; assay type: ADME; conditions: recombinant CYP3A4, probe luciferin-PPXE, read-out: Activity
[12] = system: Mus musculus; assay: Anticonvulsant activity in ip dosed Swiss mouse assessed as protection against seizures measured at 0.5 hrs of time to peak effect by maximal electroshock test; assay type: functional
Outline: (§4)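 Median effective doses (ED50, mg/kg) were determined i.p. in mice at the time of peak effect in the MES, sc PTZ or 6 Hz tests. Only compounds giving at least 50% protection at 100 mg/kg in that test were taken forward.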

[13] = species: Mus musculus; assay: Protective index, ratio of neurotoxic TD50 in Swiss mouse by Chimney test to anticonvulsant ED50 in Swiss mouse measured at 0.5 hrs of time to peak effect by 6 Hz test by 6 Hz psychomotor seizure test; assay type: functional; outline: as §3
[14] = species: Rattus norvegicus; assay: Inhibition of [3H]BTX binding to sodium channel site 2 in rat cerebral cortex synaptosomes at 10 uM incubated for 60 mins by scintillation counting based radioligand displacement assay; assay type: subcellular
Outline: (§5)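 Synaptoneurosomal preparations from rat cerebral cortex were used. The read-out was inhibition of specific [3H]BTX binding to the voltage-sensitive sodium channel (site 2), expressed as % inhibition of control specific binding. Compounds were tested at 1, 10, 100 and 500 μM. Inhibition above 50% was taken as significant.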

[15] = system: Mus musculus; assay: Anticonvulsant activity in Swiss mouse model of 6 Hz psychomotor seizure mode assessed as protection against seizures at 100 mg/kg, ip dosed 2 hrs before 6 Hz electrical stimulation by 6 Hz test; assay type: functional; outline: as §1
[16] = system: Mus musculus; assay: Anticonvulsant activity in Swiss mouse assessed as protection against seizures at 100 mg/kg, ip dosed 0.5 hrs before initiation of maximal electroconvulsions by maximal electroshock test; assay type: functional; outline: as §1
[17] = Protective index, ratio of neurotoxic TD50 in Swiss mouse by Chimney test to anticonvulsant ED50 in Swiss mouse measured at 1 hr of time to peak effect by 6 Hz test by 6 Hz psychomotor seizure test; assay type: toxicity; conditions: in vivo, read-out: Ratio TD50/ED50
Outline: (§6)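 Neurotoxicity (TD50) estimated in mice i.p. by chimney test for motor coordination impairment; protective index calculated as TD50/ED50 for each seizure model.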

[18] = system: Mus musculus; assay: Anticonvulsant activity in Swiss mouse assessed as protection against seizures at 300 mg/kg, ip dosed 2 hrs before initiation of maximal electroconvulsions by maximal electroshock test; assay type: functional; outline: as §1
[19] = system: Mus musculus; assay: Anticonvulsant activity in ip dosed Swiss mouse assessed as protection against seizures measured at 1 hr of time to peak effect by 6 Hz test by 6 Hz psychomotor seizure test; assay type: functional
[20] = system: Mus musculus; assay: Anticonvulsant activity in Swiss mouse assessed as protection against seizures at 300 mg/kg, ip dosed 1 hr before pentylenetetrazole challenge by subcutaneous pentylenetetrazole seizure test; assay type: functional; outline: as §1
[21] = system: Mus musculus; assay: Anticonvulsant activity in ip dosed Swiss mouse assessed as protection against seizures measured at 0.5 hrs of time to peak effect by 6 Hz test by 6 Hz psychomotor seizure test; assay type: functional; outline: as §4
[22] = system: Mus musculus; assay: Anticonvulsant activity in Swiss mouse model of 6 Hz psychomotor seizure mode assessed as protection against seizures at 100 mg/kg, ip dosed 0.25 hrs before 6 Hz electrical stimulation by 6 Hz test; assay type: functional; outline: as §1
[23] = system: Mus musculus; assay: Anticonvulsant activity in ip dosed Swiss mouse assessed as protection against seizures measured at 1 hr of time to peak effect by subcutaneous pentylenetetrazole seizure test; assay type: functional
[24] = system: Mus musculus; assay: Anticonvulsant activity in ip dosed Swiss mouse assessed as protection against seizures measured at 0.5 hrs of time to peak effect by subcutaneous pentylenetetrazole seizure test; assay type: functional; outline: as §4
[25] = Ratio of IC50 for test compound to IC50 for doxorubicin against HEK293 cells assessed as reduction in cell viability after 48 hrs by EZ4U label based assay; conditions: human, read-out: Ratio IC50
[26] = Toxicity in ip dosed Swiss mouse assessed as induction of motor performance impairment measured within 60 seconds measured at 1 hr of time to peak effect by Chimney test; assay type: organism-based; conditions: in vivo; outline: as §6
[27] = species: Rattus norvegicus; assay: Inhibition of [3H]BTX binding to sodium channel site 2 in rat cerebral cortex synaptosomes at 500 uM incubated for 60 mins by scintillation counting based radioligand displacement assay; assay type: subcellular; outline: as §5

CYP3A4, sequence (P08684 whole entry): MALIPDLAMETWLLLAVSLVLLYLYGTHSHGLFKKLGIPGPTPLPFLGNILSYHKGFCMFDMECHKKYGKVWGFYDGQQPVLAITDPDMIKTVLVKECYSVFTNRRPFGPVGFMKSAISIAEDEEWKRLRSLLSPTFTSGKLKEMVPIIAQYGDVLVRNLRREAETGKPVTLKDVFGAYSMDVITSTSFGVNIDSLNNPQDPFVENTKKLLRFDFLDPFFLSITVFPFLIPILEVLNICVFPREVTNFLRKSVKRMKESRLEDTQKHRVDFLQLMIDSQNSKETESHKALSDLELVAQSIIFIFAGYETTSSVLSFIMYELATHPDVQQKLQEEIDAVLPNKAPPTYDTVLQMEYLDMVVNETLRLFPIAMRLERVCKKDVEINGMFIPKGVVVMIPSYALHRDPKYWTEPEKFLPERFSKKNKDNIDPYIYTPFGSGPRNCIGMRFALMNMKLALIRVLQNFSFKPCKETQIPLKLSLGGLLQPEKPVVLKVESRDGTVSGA

SMILES: CC(C(=O)N1CCN(c2cccc(C(F)(F)F)c2)CC1)N1C(=O)CCC1=O (racemic)
- Activity [1]: 50%
- Drug metabolism [2]: metabolite_detected
- Ratio TD50/ED50 [3]: 9.28
- Activity [4]: 100%
- Drug metabolism [5]: metabolite_detected
- Activity [6]: 50%
- Activity [7]: 100%
- Activity [8]: 75%
- Ratio TD50/ED50 [9]: >16.97
- Drug metabolism [10]: metabolite_detected
- activity at 25 µM [11]: 68.4%
- ED50 [12]: 88.4 mg/kg
- Ratio TD50/ED50 [13]: >71.43
- inhibition [14]: 12.2%
- Activity [15]: 100%
- Activity [16]: 75%
- selectivity ratio at 1 h [17]: 23.5
- Activity [18]: 100%
- ED50 [19]: 35 mg/kg
- Activity [20]: 100%
- ED50 [21]: 21 mg/kg
- Activity [22]: 75%
- ED50 [23]: 88.7 mg/kg
- ED50 [24]: 59.9 mg/kg
- selectivity ratio at 48 h [25]: 100
- TD50 at 1 h [26]: 824 mg/kg
- inhibition [27]: 62.3%

From ChEMBL document CHEMBL3580554, “Design, synthesis, and anticonvulsant activity of new hybrid compounds derived from 2-(2,5-dioxopyrrolidin-1-yl)propanamides and 2-(2,5-dioxopyrrolidin-1-yl)butanamides” (J Med Chem, 2015)
